{"source": "PubChem BioAssay AID463104", "about": "(Sanford-Burnham Center for Chemical Genomics, 2010)", "note": "The campaign covered roughly 330,000 compounds. About 1,100 (0.33%) were called active.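 The calls were made as follows: active = versus positive control, 20 µM dose yields 30% or more activation; inactive = the rest.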 Many of the other results were omitted from the sample, so actives are more common in it than they were."}
{"test": "IRE1-XBP1 pathway stimulators – cell-based, CHO-XBP1 luciferase reporter, luminescence, uHTS, primary screen (AID 463104);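 also: 100% = tunicamycin at 10 µg/mL and 0% = DMSO only wells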", "conditions": "IRE1-XBP1 UPR activation, at 20 µM, hits give high values, percent of tunicamycin response, DMSO as zero", "summary_of_the_method": "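Material: CHO cell line with stable XBP1 luciferase reporter; schedule: 16-18 h cell attachment at 37 °C, then 6 h compound exposure; signal: glow luminescence from Steady-Glo reagent; medium: serum-containing F12 medium, 10% FBS; benchmarks: tunicamycin 10 µg/mL and vehicle-only wells; read-out: percent activation relative to tunicamycin reference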"}
{"smiles": "Cc1ccc(C)c(NC(=O)CN(C)C(=O)c2ccc3ncsc3c2)c1", "activation": "-1.06% (inactive)"}
{"smiles": "Cc1cc(NC(=O)COc2ccccc2C#N)no1", "activation": "6.89% (inactive)"}
{"smiles": "COc1ccccc1N(CC(=O)N/N=C(\\C)c1ccccc1O)S(=O)(=O)c1ccc(C)cc1", "activation": "-4.87% (inactive)"}
{"smiles": "c1ccc(-n2nnnc2NC2CCCCCC2)cc1", "activation": "-3.04% (inactive)"}
{"smiles": "CN(c1cccc(NC(=O)Nc2ccc(Cl)cc2)c1)S(C)(=O)=O", "activation": "33.6% (active)"}
{"smiles": "Cc1ccc(C)c(NC(=O)c2ccc3nccnc3c2)c1", "activation": "0.85% (inactive)"}
{"smiles": "C=CCN(CC=C)S(=O)(=O)c1ccc(C(=O)Nc2nc3c(s2)CCc2ccccc2-3)cc1", "activation": "35.1% (active)"}
{"smiles": "Cc1ccc(-n2ncc3c2CC(C)(C)CC3NC(=O)CCc2cnn(C)c2)cc1", "note": "(stereo not given)", "activation": "-4.76% (inactive)"}
{"smiles": "CCC(C(=O)N1CCN(S(=O)(=O)c2sc(C(=O)O)c(C)c2C(=O)O)CC1)c1ccccc1", "note": "(stereo not given)", "activation": "-0.89% (inactive)"}
{"smiles": "COCCNC(=S)c1ccc(OC)cc1", "activation": "-1.99% (inactive)"}
{"smiles": "CC(=NCc1ccc2c(c1)OCO2)C1=C(O)c2ccccc2C1=O", "activation": "1.05% (inactive)"}
{"smiles": "Cc1ccc(S(=O)(=O)c2nnn3c2nc(N2CCN(c4ccccn4)CC2)c2ccccc23)cc1", "activation": "-2.5% (inactive)"}
{"smiles": "C=CCNC(=O)c1ccccc1NC(=O)c1ccc(Cl)c(S(=O)(=O)Nc2cccc(C)c2C)c1", "activation": "0.62% (inactive)"}
{"smiles": "CC(C)(C)OC(=O)C[C@H]1C/C=C\\C[C@@H](CC(=O)N[C@H](CO)Cc2ccccc2)C(=O)NC[C@@H](c2ccccc2)OC1=O", "activation": "5.5% (inactive)"}
{"smiles": "CN(Cc1ccccc1)CC(O)COc1ccc(CNCc2cc3ccccc3s2)cc1", "note": "(stereo not given)", "activation": "-0.93% (inactive)"}
{"smiles": "O=C(Nc1ccc(S(=O)(=O)N2CCc3ccccc3C2)cc1)c1ccccc1", "activation": "-1.11% (inactive)"}
{"smiles": "CCOc1ccccc1C(=O)NC1CC2CCCC(C1)N2Cc1ccccc1", "note": "(stereo not given)", "activation": "2.18% (inactive)"}
{"smiles": "Cc1cc(NC(=O)CSc2nnc(-c3ccco3)n2N)no1", "activation": "1.89% (inactive)"}
{"smiles": "O=S(=O)(/N=C(/Nc1ccccn1)c1ccccc1)c1ccc(Cl)cc1", "activation": "0.4% (inactive)"}
{"smiles": "C=CC[C@@H](CC(=O)N[C@H](CO)Cc1ccccc1)C(=O)N[C@H](C)COC(=O)[C@@H](CC=C)Cc1ccc(F)cc1", "activation": "-2.99% (inactive)"}
{"smiles": "C=CCO/N=C(\\C)c1c(O)c(C)c(-c2ccccc2)n(-c2ccccc2)c1=O", "activation": "-1.96% (inactive)"}
{"smiles": "CC(=O)N1CCC(N(C(=O)Nc2ccc(Cl)cc2)C(C)C)CC1", "activation": "2% (inactive)"}
{"smiles": "COc1cc(C(=O)NCC(c2ccco2)N2CCCC2)ccc1OCc1ccccc1", "note": "(stereo not given)", "activation": "-1.2% (inactive)"}
{"smiles": "CCCc1nc2ccccc2c(=O)n1/N=C/c1ccc(O)c(O)c1", "activation": "40.8% (active)"}
{"smiles": "Nc1nc(CC(=O)CSc2ccc(Cl)cc2)nc(Nc2ccc(F)cc2)n1", "activation": "75% (active)"}
